# Assay results from ChEMBL document CHEMBL1131201, “N-(benzyloxycarbonyl)glycine esters and amides as new anticonvulsants” (J Med Chem, 1998).
# Assays:
# Mus musculus [1] = assay: Tonic seizures was evaluated after 0.5 hr in 3-mercaptopropionic acid test in mice at a dose of 119 mg/kg; assay type: functional
# How it was run: (§1)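 Male NMRI mice (18-25 g) received test agent ip at 119 mg/kg, dissolved in DMSO, 2 mL/kg. 40 mg/kg 3-mercaptopropionic acid in saline was injected ip 30 min or 3 h later. Percentage of animals with tonic seizures was recorded.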
# Mus musculus [2] = assay: Clonic seizures was evaluated after 3h in pentylenetetrazole test in mice at a dose of 85 mg/kg; assay type: functional
# [3] = Lethality was evaluated after 0.5 hr in 3-mercaptopropionic acid test in mice at a dose of 119 mg/kg; assay type: ADME, organism-based; parameters: dose 119 mg/kg; conditions: mouse, in vivo
# How it was run: (§2)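 Male NMRI mice (18-25 g, bred in-house) got test compound ip at 119 mg/kg, dissolved in DMSO and given at 2 mL/kg. At 30 min or 3 h after dosing, 3-mercaptopropionic acid in saline was injected ip at 40 mg/kg. Deaths were recorded and reported as percent lethality.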
# [4] = Lethality was evaluated after 3h in 3-mercaptopropionic acid test in mice at a dose of 119 mg/kg; assay type: ADME, organism-based; parameters: dose 119 mg/kg; conditions: mouse, in vivo; how it was run: as §2
# Mus musculus [5] = assay: Clonic seizures was evaluated after 0.5 hr in pentylenetetrazole test in mice at a dose of 85 mg/kg; assay type: functional
# Mus musculus [6] = assay: Tonic seizures was evaluated after 0.5 hr in pentylenetetrazole test at a dose of 120 mg/kg; assay type: functional
# How it was run: (§3)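 Male NMRI mice (18-25 g) were dosed ip at 119 mg/kg in DMSO (2 mL/kg). At 30 min or 3 h, pentylenetetrazole in saline was given sc at 85 or 120 mg/kg (the convulsant dose named in each line). Mice were observed individually for 30 min, with clonic and tonic seizures and deaths noted as percent of animals.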
# Mus musculus [7] = assay: Tonic seizures was evaluated after 3h in strychnine test in mice at a dose of 119 mg/kg; assay type: functional
# How it was run: (§4)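 Male NMRI mice (18-25 g) were dosed ip at 119 mg/kg in DMSO (2 mL/kg). At 30 min or 3 h, strychnine chlorhydrate in saline was given sc (1.2 mg/mL, 1 mL/kg). Mice were observed individually for 30 min, with tonic seizures and lethality recorded as percent of animals.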
# Mus musculus [8] = assay: Clonic seizures was evaluated after 0.5 hr in pentylenetetrazole test in mice at a dose of 120 mg/kg; assay type: functional
# How it was run: (§5)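 Male NMRI mice (18-25 g). Test compound dissolved in DMSO, given ip at 2 mL/kg. Convulsant given 30 min or 3 h later: pentylenetetrazole (85 or 120 mg/kg) sc in saline, or 3-mercaptopropionic acid 40 mg/kg ip in saline. Mice caged singly and watched 30 min. Clonic and tonic seizures and deaths counted, expressed as % of animals.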
# [9] = Lethality was evaluated after 0.5 hr in strychnine test in mice at a dose of 119 mg/kg; assay type: ADME, organism-based; parameters: dose 119 mg/kg; conditions: mouse, in vivo
# How it was run: (§6)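 Male NMRI mice (18-25 g) got compound ip at 119 mg/kg in DMSO (2 mL/kg). At 30 min or 3 h after dosing, strychnine chlorhydrate in saline (1.2 mg/mL) was injected sc at 1 mL/kg. Mice were caged singly and observed for 30 min, recording seizure onset, tonic seizures and lethality (%).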
# [10] = Lethality was evaluated after 3h in strychnine test in mice at a dose of 119 mg/kg; assay type: ADME, organism-based; parameters: dose 119 mg/kg; conditions: mouse, in vivo; how it was run: as §6
# Mus musculus [11] = assay: Tonic seizures was evaluated after 3h in pentylenetetrazole test at a dose of 85 mg/kg; assay type: functional; how it was run: as §3
# Mus musculus [12] = assay: Tonic seizures was evaluated after 0.5 hr in strychnine test in mice at a dose of 119 mg/kg; assay type: functional; how it was run: as §4
# [13] = Lethality was evaluated after 3h in pentylenetetrazole test in mice at a dose of 85 mg/kg; assay type: ADME, organism-based; parameters: dose 85 mg/kg; conditions: mouse, in vivo
# How it was run: (§7)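 Male NMRI mice (18-25 g) got compound ip at 119 mg/kg in DMSO (2 mL/kg). At 30 min or 3 h after dosing, pentylenetetrazole in saline was given sc at 85 or 120 mg/kg. Mice were caged singly and watched for 30 min, noting clonic and tonic seizures and deaths. Lethality is given as a percentage.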
# Mus musculus [14] = assay: Tonic seizures was evaluated after 0.5 hr in pentylenetetrazole test at a dose of 85 mg/kg; assay type: functional; how it was run: as §3
# [15] = Lethality was evaluated after 0.5 hr in pentylenetetrazole test in mice at a dose of 85 mg/kg; assay type: ADME, organism-based; parameters: dose 85 mg/kg; conditions: mouse, in vivo; how it was run: as §7
# Mus musculus [16] = assay: Clonic seizures was evaluated after 0.5 hr in 3-mercaptopropionic acid test in mice at a dose of 119 mg/kg; assay type: functional; how it was run: as §5
# Mus musculus [17] = assay: Clonic seizures was evaluated after 3h in 3-mercaptopropionic acid test in mice at a dose of 119 mg/kg; assay type: functional; how it was run: as §5
# [18] = Lipophilicity value was evaluated; assay type: physicochemical; conditions: RP-HPLC
# How it was run: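 Lipophilicity by RP-HPLC on a C18 column at 1.0 mL/min. Mobile phases were 10-50% […] with 50-90% 0.01 M phosphate buffer pH 7.4. Triplicate runs per eluent. log k_o extrapolated from at least four eluent compositions. ClogP also calculated.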
# Mus musculus [19] = assay: Compound was tested for anticonvulsant activity in maximal electroshock seizure(MES) test after 30 min upon intraperitoneal administration to mice; assay type: functional; conditions: ip, 0.5 h
# How it was run: (§8)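 Male OF1 mice (15-25 g), free access to water only during testing. Compound given ip and maximal electroshock applied at 30 min or 3 h. Typically 8-10 mice per compound, dose and time point. Screening at initial 0.4 mmol/kg, scored as protected/tested.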
# Mus musculus [20] = assay: Compound was tested for anticonvulsant activity in maximal electroshock seizure(MES) test after 3 hours upon intraperitoneal administration to mice; assay type: functional; conditions: ip; how it was run: as §8
# [21] = Lethality was evaluated after 0.5 hr in pentylenetetrazole test in mice at a dose of 120 mg/kg; assay type: ADME, organism-based; parameters: dose 120 mg/kg; conditions: mouse, in vivo; how it was run: as §7
# Mus musculus [22] = assay: Tonic seizures was evaluated after 3h in 3-mercaptopropionic acid test in mice at a dose of 119 mg/kg; assay type: functional; how it was run: as §1
structure (smiles),measurement,setting,value
O=C(CNC(=O)OCc1ccccc1)NCc1ccccc1,Tonic seizures,Mus musculus [1],17%
same,Clonic seizures,Mus musculus [2],80%
same,Lethality,[3],0%
same,Lethality,[4],30%
same,Clonic seizures,Mus musculus [5],67%
same,Tonic seizures,Mus musculus [6],0%
same,Tonic seizures,Mus musculus [7],80%
same,Clonic seizures,Mus musculus [8],83%
same,Lethality,[9],17%
same,Lethality,[10],80%
same,Tonic seizures,Mus musculus [11],70%
same,Tonic seizures,Mus musculus [12],33%
same,Lethality,[13],60%
same,Tonic seizures,Mus musculus [14],0%
same,Lethality,[15],22%
same,Clonic seizures,Mus musculus [16],83%
same,Clonic seizures,Mus musculus [17],100%
same,Log Ko,[18],3.5
same,ED50,Mus musculus [19],4.8 mg/kg
same,ED50,Mus musculus [20],11.6 mg/kg
same,Lethality,[21],50%
same,Tonic seizures,Mus musculus [22],0%
